Data from ChEMBL document CHEMBL4364314, “Design, synthesis and biological evaluation of 6-deoxy O-spiroketal C-arylglucosides as novel renal sodium-dependent glucose cotransporter 2 (SGLT2) inhibitors for the treatment of type 2 diabetes” (Eur J Med Chem, 2019).

Legend:
[1] = molecular target: T1, Sodium/glucose cotransporter 2 (Homo sapiens, UniProt P31639); assay: Inhibition of human full length SGLT2 expressed in NIH3T3 cells measured after 1 hr in presence of [14C]-methyl-alpha -D-glucopyranoside by scintillation counter method; assay type: cell-based
T1 sequence (P31639 whole entry): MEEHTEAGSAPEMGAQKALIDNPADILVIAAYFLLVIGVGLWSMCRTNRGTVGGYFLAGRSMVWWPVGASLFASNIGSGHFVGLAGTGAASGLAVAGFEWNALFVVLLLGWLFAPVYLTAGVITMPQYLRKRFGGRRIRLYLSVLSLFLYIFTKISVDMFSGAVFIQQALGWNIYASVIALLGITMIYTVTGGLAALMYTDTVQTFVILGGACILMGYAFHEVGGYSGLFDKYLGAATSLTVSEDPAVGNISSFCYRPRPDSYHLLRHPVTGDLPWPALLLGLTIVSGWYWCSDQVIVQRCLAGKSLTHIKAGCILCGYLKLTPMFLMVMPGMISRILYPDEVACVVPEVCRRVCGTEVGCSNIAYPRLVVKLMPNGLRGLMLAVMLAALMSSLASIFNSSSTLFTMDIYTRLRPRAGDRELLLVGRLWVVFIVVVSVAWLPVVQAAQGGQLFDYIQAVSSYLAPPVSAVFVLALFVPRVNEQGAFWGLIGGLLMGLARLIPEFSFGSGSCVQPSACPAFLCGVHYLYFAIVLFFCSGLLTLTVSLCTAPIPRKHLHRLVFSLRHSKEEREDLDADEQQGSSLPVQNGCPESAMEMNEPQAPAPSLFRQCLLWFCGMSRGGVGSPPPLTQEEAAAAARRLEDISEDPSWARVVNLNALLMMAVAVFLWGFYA
Outline: (§1)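 Stable NIH3T3 lines from retroviral transduction of full-length hSGLT1 or hSGLT2 (pBABE-puro, 8 µg/mL polybrene, puromycin 2 µg/mL selection for 2 weeks). Cells plated 2 days ahead, 2 mmol/L sodium butyrate added day 2. Read by scintillation counting. Compound-free buffer served as negative control, sodium-free N-methyl-glucamine buffer as blank.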

[2] = species on record: Homo sapiens; assay: Selectivity ratio of IC50 for human full length SGLT1 to IC50 for human full length SGLT2
Outline: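 Ratio of IC50 at hSGLT1 to IC50 at hSGLT2, both from the [14C]methyl-α-D-glucopyranoside uptake assay in stably transfected NIH3T3 cells.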

[3] = molecular target: T2, Sodium/glucose cotransporter 1 (Homo sapiens, UniProt P13866); assay: Inhibition of human full length SGLT1 expressed in NIH3T3 cells measured after 1 hr in presence of [14C]-methyl-alpha -D-glucopyranoside by scintillation counter method; assay type: cell-based; outline: as §1
T2 sequence (P13866 whole entry): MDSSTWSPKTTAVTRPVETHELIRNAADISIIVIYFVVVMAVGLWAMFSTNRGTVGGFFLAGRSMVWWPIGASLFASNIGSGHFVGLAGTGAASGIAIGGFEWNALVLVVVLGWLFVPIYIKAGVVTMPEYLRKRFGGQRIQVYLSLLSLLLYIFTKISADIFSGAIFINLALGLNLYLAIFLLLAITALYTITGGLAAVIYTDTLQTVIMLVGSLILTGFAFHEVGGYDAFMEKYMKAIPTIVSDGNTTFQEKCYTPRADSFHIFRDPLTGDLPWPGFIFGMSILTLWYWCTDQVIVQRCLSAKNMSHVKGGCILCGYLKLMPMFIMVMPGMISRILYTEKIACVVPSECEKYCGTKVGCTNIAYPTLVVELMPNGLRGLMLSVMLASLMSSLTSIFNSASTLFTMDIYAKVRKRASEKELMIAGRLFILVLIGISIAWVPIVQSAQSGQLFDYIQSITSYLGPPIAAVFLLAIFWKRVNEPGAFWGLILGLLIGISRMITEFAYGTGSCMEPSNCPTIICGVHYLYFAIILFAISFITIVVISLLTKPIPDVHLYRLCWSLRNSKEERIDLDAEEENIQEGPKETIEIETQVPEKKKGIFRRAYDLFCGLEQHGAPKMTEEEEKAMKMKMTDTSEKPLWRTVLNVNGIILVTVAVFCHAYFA

[4] = molecular target: T3, Sodium/glucose cotransporter 2 (Homo sapiens) (UniProt P31639); assay: Binding affinity to human SGLT2 assessed as dissociation half-life
T3 sequence (whole entry): T1 sequence (P31639 whole entry)

[5] = tested on: Rattus norvegicus; assay: Effect on urine glucose excretion in Sprague-Dawley rat 1 mg/kg, po administered as single dose measured after 24 hrs assessed per 100 grams (reference value: 0.51 +/- 0.40 mg); assay type: functional
[6] = tested on: Rattus norvegicus; assay: Effect on urine glucose concentration in Sprague-Dawley rat at 1 mg/kg, po administered as single dose measured after 24 hrs by glucose oxidase method (reference value: 0.28 +/- 0.16 mmol/L); assay type: functional
[7] = tested on: Rattus norvegicus; assay: Effect on urinary volume in Sprague-Dawley rat at 1 mg/kg, po administered as single dose measured after 24 hrs (reference value: 24.17 +/- 7.11 mL); assay type: ADME, organism-based; conditions: in vivo
[8] = tested on: Mus musculus; assay: Effect on urine glucose concentration in C57BL/6J mouse at 1 mg/kg, po administered as single dose measured after 24 hrs by glucose oxidase method (reference value: 0.74 +/- 0.14 mmol/L); assay type: functional
[9] = tested on: Mus musculus; assay: Effect on urinary volume in C57BL/6J mouse at 1 mg/kg, po administered as single dose measured after 24 hrs (reference value: 1.24 +/- 0.45 mL); assay type: ADME, organism-based; conditions: in vivo
[10] = tested on: Mus musculus; assay: Effect on urine glucose excretion in C57BL/6J mouse at 1 mg/kg, po administered as single dose measured after 24 hrs assessed per 100 grams (reference value: 0.84 +/- 0.40 mg ); assay type: functional

SMILES | IC50 [1] | Ratio IC50 [2] | IC50 [3] | other results
CCCc1ccc(Cc2ccc3c(c2)[C@]2(OC3)O[C@H](C)[C@@H](O)[C@H](O)[C@H]2O)cc1 | > 0.1 µM | – | – | –
Cc1ccc(Cc2ccc3c(c2)[C@]2(OC3)O[C@H](C)[C@@H](O)[C@H](O)[C@H]2O)s1 | > 0.1 µM | – | – | –
CCCOCCc1ccc(Cc2cc3c(cc2Cl)CO[C@]32O[C@H](C)[C@@H](O)[C@H](O)[C@H]2O)s1 | 0.0423 µM | 117 | 5 µM | –
CCc1ccc(Cc2cc3c(cc2F)CO[C@]32O[C@H](C)[C@@H](O)[C@H](O)[C@H]2O)s1 | 0.0262 µM | 988 | – | –
C[C@H]1O[C@]2(OCc3cc(Cl)c(Cc4cc5ccccc5s4)cc32)[C@H](O)[C@@H](O)[C@@H]1O | – | 81 | 2 µM | –
COC(=O)Cc1ccc(Cc2cc3c(cc2Cl)CO[C@]32O[C@H](C)[C@@H](O)[C@H](O)[C@H]2O)s1 | 0.0424 µM | 151 | 6.4 µM | –
CCOCCc1ccc(Cc2cc3c(cc2Cl)CO[C@]32O[C@H](C)[C@@H](O)[C@H](O)[C@H]2O)s1 | 0.0675 µM | 71 | 4.8 µM | –
CCc1ccc(Cc2ccc3c(c2)[C@]2(OC3)O[C@H](C)[C@@H](O)[C@H](O)[C@H]2O)s1 | > 0.1 µM | – | – | –
CCc1ccc(Cc2cc3c(cc2Cl)CO[C@]32O[C@H](C)[C@@H](O)[C@H](O)[C@H]2O)cc1 | – | 13 | 0.4 µM | –
COc1ccc(Cc2ccc3c(c2)[C@]2(OC3)O[C@H](C)[C@@H](O)[C@H](O)[C@H]2O)cc1 | > 0.1 µM | – | – | –
C[C@H]1O[C@]2(OCc3ccc(Cc4ccc(Cl)s4)cc32)[C@H](O)[C@@H](O)[C@@H]1O | > 0.1 µM | – | – | –
Cc1ccc(Cc2cc3c(cc2Cl)CO[C@]32O[C@H](C)[C@@H](O)[C@H](O)[C@H]2O)s1 | 0.0085 µM | 46 | 0.4 µM | –
C[C@H]1O[C@]2(OCc3cc(Cl)c(Cc4ccc(CO)s4)cc32)[C@H](O)[C@@H](O)[C@@H]1O | 0.0472 µM | 47 | 2.2 µM | –
C[C@H]1O[C@]2(OCc3cc(Cl)c(Cc4ccc(-c5ccc(F)cc5)s4)cc32)[C@H](O)[C@@H](O)[C@@H]1O | > 0.1 µM | – | – | –
CCOc1ccc(Cc2ccc3c(c2)[C@]2(OC3)O[C@H](C)[C@@H](O)[C@H](O)[C@H]2O)cc1 | > 0.1 µM | – | – | –
Cc1ccc(Cc2ccc3c(c2)[C@]2(OC3)O[C@H](C)[C@@H](O)[C@H](O)[C@H]2O)cc1 | > 0.1 µM | – | – | –
C[C@H]1O[C@]2(OCc3ccc(Cc4ccc(-c5ccc(F)cc5)s4)cc32)[C@H](O)[C@@H](O)[C@@H]1O | > 0.1 µM | – | – | –

SMILES | IC50 [1] | Ratio IC50 [2] | IC50 [3] | other results
CCOc1ccc(Cc2cc([C@@H]3S[C@H](CO)[C@@H](O)[C@H](O)[C@H]3O)c(OC)cc2C)cc1 | – | – | – | T1/2 [4]: 7 h
C[C@H]1O[C@]2(OCc3ccc(Cc4cc5ccccc5s4)cc32)[C@H](O)[C@@H](O)[C@@H]1O | > 0.1 µM | – | – | –
CCc1ccc(Cc2ccc3c(c2)[C@]2(OC3)O[C@H](CO)[C@@H](O)[C@H](O)[C@H]2O)cc1.O [TOFOGLIFLOZIN] | – | – | – | Activity [5]: 73.68 mg; Activity [6]: 43.67 mmol/L; Activity [7]: 26.5 mL; Activity [8]: 56.27 mmol/L; Activity [9]: 1.3 mL; Activity [10]: 48.85 mg
CC(C)c1ccc(Cc2ccc3c(c2)[C@]2(OC3)O[C@H](C)[C@@H](O)[C@H](O)[C@H]2O)cc1 | > 0.1 µM | – | – | –
COCCc1ccc(Cc2cc3c(cc2Cl)CO[C@]32O[C@H](C)[C@@H](O)[C@H](O)[C@H]2O)s1 | 0.0694 µM | 68 | 4.7 µM | –
C[C@H]1O[C@]2(OCc3cc(Cl)c(Cc4ccc(C=O)s4)cc32)[C@H](O)[C@@H](O)[C@@H]1O | 0.0513 µM | 70 | 3.6 µM | –
C[C@H]1O[C@]2(OCc3ccc(Cc4cc5ccccc5o4)cc32)[C@H](O)[C@@H](O)[C@@H]1O | > 0.1 µM | – | – | –
CCOc1ccc(Cc2cc3c(cc2Cl)CO[C@]32O[C@H](C)[C@@H](O)[C@H](O)[C@H]2O)cc1 | 0.0088 µM | 60 | 0.5 µM | –
COC(=O)c1ccc(Cc2cc3c(cc2Cl)CO[C@]32O[C@H](C)[C@@H](O)[C@H](O)[C@H]2O)s1 | 0.0515 µM | 58 | 3 µM | –
OC[C@H]1O[C@@H](c2ccc(Cl)c(Cc3ccc(O[C@H]4CCOC4)cc3)c2)[C@H](O)[C@@H](O)[C@@H]1O | – | – | – | T1/2 [4]: 1 h
C[C@H]1O[C@]2(OCc3ccc(Cc4ccc(-c5ccccc5)s4)cc32)[C@H](O)[C@@H](O)[C@@H]1O | > 0.1 µM | – | – | –
C[C@H]1O[C@]2(OCc3ccc(Cc4ccc(-c5ccccn5)s4)cc32)[C@H](O)[C@@H](O)[C@@H]1O | > 0.1 µM | – | – | –
C[C@H]1O[C@]2(OCc3cc(Cl)c(Cc4ccc(Cl)s4)cc32)[C@H](O)[C@@H](O)[C@@H]1O | 0.0159 µM | 30 | 0.5 µM | –
C[C@H]1O[C@]2(OCc3ccc(Cc4ccc5ccccc5c4)cc32)[C@H](O)[C@@H](O)[C@@H]1O | > 0.1 µM | – | – | –
CCc1ccc(Cc2ccc3c(c2)[C@]2(OC3)O[C@H](C)[C@@H](O)[C@H](O)[C@H]2O)cc1 | – | 351 | – | –
CCCc1ccc(Cc2ccc3c(c2)[C@]2(OC3)O[C@H](C)[C@@H](O)[C@H](O)[C@H]2O)s1 | > 0.1 µM | – | – | –
